{"source": "ChEMBL document CHEMBL2010644", "about": "“Evaluation and discovery of novel synthetic chalcone derivatives as anti-inflammatory agents” (J Med Chem, 2011)", "note": "Activity calls are given as the source filed them. The calls are words filed in the database; no cut-off is given here.", "data": [{"system": "Peritoneal macrophage cell", "assay": "Antiinflammatory activity in ICR mouse primary peritoneal macrophages assessed as downregulation of LPS-induced COX-2 mRNA expression at 10 uM incubated for 2 hrs prior to LPS-challenge measured after 6 hrs by RT-qPCR analysis", "type": "functional, cell-based", "procedure,_shortened": "(§1)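 Macrophages pretreated 2 h with compound at 10 μM or vehicle, then LPS 0.5 μg/mL for 6 h. mRNA of TNF-α, IL-6, COX-2, IL-1β and IL-12 quantified by RT-qPCR, normalized to β-actin mRNA and expressed as ratio to DMSO. Mean ± SD of four to seven independent experiments.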", "values": [{"smiles": "COc1ccc(C(=O)/C=C/c2ccc(O)c(OC)c2)cc1", "Activity": "Active"}]}, {"system": "Peritoneal macrophage cell", "assay": "Antiinflammatory activity in ICR mouse primary peritoneal macrophages assessed as downregulation of high glucose-induced TNFalpha mRNA expression at 10 uM incubated for 2 hrs prior to high glucose-challenge measured after 3 hrs by RT-qPCR analysis", "type": "functional, cell-based", "procedure,_shortened": "(§2)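 Peritoneal macrophages (1 × 10^6) pretreated with compound (10 μM) or DMSO for 2 h, then high glucose (25 mM) for 3 h. Low-glucose reference cells kept in RPMI-1640 with 5.5 mM glucose. TNF-α, IL-1β, IL-6 and IL-12 mRNA measured by RT-qPCR on whole-cell RNA. Mean ± SEM, three independent experiments run in duplicate.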", "values": [{"smiles": "COc1ccc(C(=O)/C=C/c2ccc(O)c(OC)c2)cc1", "Activity": "Active"}]}, {"system": "Peritoneal macrophage cell", "assay": "Antiinflammatory activity in ICR mouse primary peritoneal macrophages assessed as downregulation of LPS-induced TNF-alpha mRNA expression at 10 uM incubated for 2 hrs prior to LPS-challenge measured after 6 hrs by RT-qPCR analysis", "type": "functional, cell-based", "procedure,_shortened": "as §1", "values": [{"smiles": "COc1ccc(C(=O)/C=C/c2ccc(O)c(OC)c2)cc1", "Activity": "Active"}]}, {"system": "RAW264.7", "assay": "Antiinflammatory activity in mouse RAW264.7 cells assessed as inhibition of LPS-induced TNFalpha production at 10 uM incubated for 2 hrs prior to LPS-challenge measured after 22 hrs by ELISA", "type": "functional, cell-based", "procedure,_shortened": "(§3)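 RAW264.7 cells grown in DMEM with 10% FBS at 37 °C, 5% CO2, plated at 1.2 × 10^6/plate overnight. Compound pretreatment 2 h (screen at 10 μM; dose-response at 2.5, 5.0, 10 μM), then LPS 0.5 μg/mL for 22 h. Medium TNF-α or IL-6 measured by ELISA, normalized to cell protein, expressed as % of LPS control; IC50 derived from dose series.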", "values": [{"smiles": "COc1cc(/C=C/C(=O)CC(=O)/C=C/c2ccc(O)c(OC)c2)ccc1O", "inhibition": "Active"}, {"smiles": "COc1ccc(/C=C/C(=O)c2cc(OC)c(OC)c(OC)c2)c(OC)c1", "inhibition": "Active"}, {"smiles": "COc1ccc(C(=O)/C=C/c2ccccc2Cl)cc1OC", "inhibition": "Active"}, {"smiles": "COc1ccc(C(=O)/C=C/c2cccc(OC)c2OC)cc1", "inhibition": "Active"}, {"smiles": "COc1ccc(C(=O)/C=C/c2ccc(O)c(OC)c2)cc1", "inhibition": "Active"}]}, {"system": "Peritoneal macrophage cell", "assay": "Antiinflammatory activity in ICR mouse primary peritoneal macrophages assessed as downregulation of LPS-induced IL-6 mRNA expression at 10 uM incubated for 2 hrs prior to LPS-challenge measured after 6 hrs by RT-qPCR analysis", "type": "functional, cell-based", "procedure,_shortened": "as §1", "values": [{"smiles": "COc1ccc(C(=O)/C=C/c2ccc(O)c(OC)c2)cc1", "Activity": "Active"}]}, {"system": "Peritoneal macrophage cell", "assay": "Antiinflammatory activity in ICR mouse primary peritoneal macrophages assessed as downregulation of high glucose-induced IL1beta mRNA expression at 10 uM incubated for 2 hrs prior to high glucose-challenge measured after 3 hrs by RT-qPCR analysis", "type": "functional, cell-based", "procedure,_shortened": "as §2", "values": [{"smiles": "COc1ccc(C(=O)/C=C/c2ccc(O)c(OC)c2)cc1", "Activity": "Active"}]}, {"system": "RAW264.7", "assay": "Antiinflammatory activity in mouse RAW264.7 cells assessed as inhibition of LPS-induced IL6 production at 10 uM incubated for 2 hrs prior to LPS-challenge measured after 22 hrs by ELISA", "type": "functional, cell-based", "procedure,_shortened": "as §3", "values": [{"smiles": "COc1cc(/C=C/C(=O)CC(=O)/C=C/c2ccc(O)c(OC)c2)ccc1O", "inhibition": "Active"}, {"smiles": "COc1ccc(/C=C/C(=O)c2cc(OC)c(OC)c(OC)c2)c(OC)c1", "inhibition": "Active"}, {"smiles": "COc1ccc(C(=O)/C=C/c2ccccc2Cl)cc1OC", "inhibition": "Active"}, {"smiles": "COc1ccc(C(=O)/C=C/c2cccc(OC)c2OC)cc1", "inhibition": "Active"}, {"smiles": "COc1ccc(C(=O)/C=C/c2ccc(O)c(OC)c2)cc1", "inhibition": "Active"}]}, {"system": "Peritoneal macrophage cell", "assay": "Antiinflammatory activity in ICR mouse primary peritoneal macrophages assessed as downregulation of high glucose-induced IL6 mRNA expression at 10 uM incubated for 2 hrs prior to high glucose-challenge measured after 3 hrs by RT-qPCR analysis", "type": "functional, cell-based", "procedure,_shortened": "as §2", "values": [{"smiles": "COc1ccc(C(=O)/C=C/c2ccc(O)c(OC)c2)cc1", "Activity": "Active"}]}, {"target": "MAP kinase p38 (Mus musculus) (UniProt P47811+O08911+Q9WUI1+Q9Z1B7)", "assay": "Inhibition of LPS-induced p38 phosphorylation in ICR mouse primary peritoneal macrophages at 10 uM incubated for 2 hrs prior to LPS-challenge measured after 1 hr by Western blot analysis", "procedure,_shortened": "(§4)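 Cells pretreated 2 h with DMSO or compound (10 μM in the single-concentration set; 2.5, 5.0, 10, 20 μM in the dose series), then LPS 0.5 μg/mL for 1 h. p-ERK, ERK, p-p38 and p38 detected by Western blot with actin loading control; optical density ratio reported. Mean ± SE, three independent experiments.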", "values": [{"smiles": "COc1ccc(C(=O)/C=C/c2ccc(O)c(OC)c2)cc1", "inhibition": "Active"}]}, {"system": "Peritoneal macrophage cell", "assay": "Antiinflammatory activity in ICR mouse primary peritoneal macrophages assessed as downregulation of LPS-induced IL-12 mRNA expression at 10 uM incubated for 2 hrs prior to LPS-challenge measured after 6 hrs by RT-qPCR analysis", "type": "functional, cell-based", "procedure,_shortened": "as §1", "values": [{"smiles": "COc1ccc(C(=O)/C=C/c2ccc(O)c(OC)c2)cc1", "Activity": "Active"}]}, {"system": "RAW264.7", "assay": "Antiinflammatory activity in mouse RAW264.7 cells assessed as inhibition of LPS-induced IL6 production incubated for 2 hrs prior to LPS-challenge measured after 22 hrs by ELISA", "type": "functional, cell-based", "procedure,_shortened": "as §3", "units": {"IC50": "µM"}, "values": [{"smiles": "COc1ccc(C(=O)/C=C/c2ccc(O)c(OC)c2)cc1", "IC50": "> 10", "inhibition": "Dose-dependent effect"}]}, {"system": "Peritoneal macrophage cell", "assay": "Antiinflammatory activity in ICR mouse primary peritoneal macrophages assessed as downregulation of LPS-induced IL-1beta mRNA expression at 10 uM incubated for 2 hrs prior to LPS-challenge measured after 6 hrs by RT-qPCR analysis", "type": "functional, cell-based", "procedure,_shortened": "as §1", "values": [{"smiles": "COc1ccc(C(=O)/C=C/c2ccc(O)c(OC)c2)cc1", "Activity": "Active"}]}, {"system": "RAW264.7", "assay": "Antiinflammatory activity in mouse RAW264.7 cells assessed as inhibition of LPS-induced TNFalpha production incubated for 2 hrs prior to LPS-challenge measured after 22 hrs by ELISA", "type": "functional, cell-based", "procedure,_shortened": "as §3", "values": [{"smiles": "COc1ccc(C(=O)/C=C/c2ccc(O)c(OC)c2)cc1", "inhibition": "Dose-dependent effect"}]}, {"species_on_record": "Mus musculus", "assay": "Inhibition of LPS-induced ERK phosphorylation in ICR mouse primary peritoneal macrophages at 10 uM incubated for 2 hrs prior to LPS-challenge measured after 1 hr by Western blot analysis", "procedure,_shortened": "as §4", "values": [{"smiles": "COc1ccc(C(=O)/C=C/c2ccc(O)c(OC)c2)cc1", "inhibition": "Active"}]}, {"system": "Peritoneal macrophage cell", "assay": "Antiinflammatory activity in ICR mouse primary peritoneal macrophages assessed as downregulation of high glucose-induced IL12 mRNA expression at 10 uM incubated for 2 hrs prior to high glucose-challenge measured after 3 hrs by RT-qPCR analysis", "type": "functional, cell-based", "procedure,_shortened": "as §2", "values": [{"smiles": "COc1ccc(C(=O)/C=C/c2ccc(O)c(OC)c2)cc1", "Activity": "Active"}]}]}
